Hep lipid drop: inhibitors of hepatocyte lipid droplet formation, primary screen, imaging, high-throughput imaging, BODIPY stain | inhibition, % at 6.5 µM | 0.4% of 240,000 active | AID 1656, 2009 | AML12 mouse hepatocytes, oleate lipid droplets;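 active = lipid droplet intensity inhibited by at least 50%, with more than 500 cells counted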
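Assay system: AML12 mouse liver cells | Compound: 6.5 µM single-point dosing | Schedule: Overnight exposure | Technique: Fluorescence imaging, 20x objective, two fields per well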
HTR5A ag: HTR5A agonists in luminescence cell assay, primary screen, counter-screen for OPRM1-OPRD1 heterodimer agonist project, full-deck HTS. activation, % at 9.3 µM. 5-hydroxytryptamine receptor 5A (Homo sapiens), P47898. AID 504692, 2011. 0.61% of 340,000 active. cell-based; in the data active = activation mostly above about 9.5%, no sharp cut-off; inactive = mostly below about 7.6%;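 also: 0% = cells with vehicle only and 100% = reference agonist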
Target sequence (P47898 whole entry, looked up): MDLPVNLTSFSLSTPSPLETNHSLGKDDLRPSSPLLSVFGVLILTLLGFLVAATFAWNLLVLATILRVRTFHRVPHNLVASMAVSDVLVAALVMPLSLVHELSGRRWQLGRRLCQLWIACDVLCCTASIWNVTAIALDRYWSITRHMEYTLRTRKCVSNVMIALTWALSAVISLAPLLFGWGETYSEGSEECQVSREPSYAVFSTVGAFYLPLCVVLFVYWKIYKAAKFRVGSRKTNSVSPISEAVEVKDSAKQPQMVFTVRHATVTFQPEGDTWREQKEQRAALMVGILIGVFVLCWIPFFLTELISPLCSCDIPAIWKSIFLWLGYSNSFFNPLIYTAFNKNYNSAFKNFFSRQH
HTR5A inv ctr: HTR5A inverse agonists in luminescence cell assay, primary screen, counter-screen for OPRM1-OPRD1 heterodimer inverse agonist project, full-deck HTS; HTR5A cell line, inverse agonism; inhibition, % at 9.3 µM; 0.083% of 340,000 active; in the data active = inhibition mostly above about 23%, no sharp cut-off; inactive = mostly below about 18%;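 also: 0% = cells with DMSO and 100% = no-cell wells with DMSO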
OPRM1-OPRD1 ag: agonists of OPRM1-OPRD1 heterodimerization, primary screen, cell-based, luminescence | cells | Mu-type opioid receptor (Homo sapiens) + Delta-type opioid receptor (Homo sapiens), … | 0.3% of 340,000 active | activation, % at 9.3 µM; in the data active = activation above about 18%;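 also: 0% = vehicle-treated cells and 100% = reference agonist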
MOR-DOR inv ag: inverse agonists of MOR-DOR heterodimerization, primary screen, cell-based, luminescence. cell-based MOR-DOR heterodimer luminescence, inverse agonism. 0.21% of 340,000 active. inhibition, % at 9.3 µM. AID 504357, 2011; in the data active = inhibition above about 22%, passing the limit was not always enough;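 also: 0% = cells with DMSO and 100% = wells without cells with DMSO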
MOR-DOR inv conf: inverse agonists of MOR-DOR heterodimerization, confirmation, cell-based, luminescence | shares compounds with MOR-DOR inv ag | cells expressing OPRM1/OPRD1 heterodimer | inhibition, % at 9.3 µM | 20% of 580 active | AID 504900, 2011; in the data active = inhibition above about 32%;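 also: 0% = cells with DMSO and 100% = wells lacking cells with DMSO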
HTR5A inv ctr2: HTR5A inverse agonists, counter-screen for OPRM1-OPRD1 inverse agonist project, cell-based, luminescence; shares compounds with MOR-DOR inv ag; HTR5A-expressing cells, inverse agonism; inhibition, % at 9.3 µM; 580 tested, under 10 active; AID 504914, 2011; call rule not given here;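 also: 0% = cells with DMSO and 100% = no-cell wells with DMSO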
* = called active by the depositor; i = inactive; x = no result given. The list is not random: actives were taken first. Their share in the collection is about 1.4%.

SMILES	Hep lipid drop	HTR5A ag	HTR5A inv ctr	OPRM1-OPRD1 ag	MOR-DOR inv ag	MOR-DOR inv conf	HTR5A inv ctr2
O=C(Cn1c(=O)n(CC2CCCO2)c(=O)c2ccccc21)c1ccc(Cl)c(Cl)c1 (stereo not given)	6	-3	-9	-1	4	x	x
Cc1ccc(S(=O)(=O)Nc2cccc3cccnc23)cc1	x	-6	11	-7	44*	11	5
O=C1c2ccccc2-c2nccnc21	x	-5	39*	-14	80*	87*	11
CS(=O)(=O)Nc1cccc(C(=O)CC2(O)C(=O)Nc3ccc(Br)cc32)c1 (stereo not given)	x	3	-8	-7	35*	4	2
O=C(Nc1nnc(-c2ccc(Br)cc2)o1)c1cccc(N2C(=O)CCC2=O)c1	x	-11	27	-3	15	x	x
Fc1ccc(NC(=S)Nc2nccs2)cc1	3	-3	11	-6	29*	-8	9
CC1CCCCN1CCNC(=O)C1CCN(S(=O)(=O)N2CCCCC2)CC1 (stereo not given)	x	8	-18	-2	13*	-156	-19
O=C1C2CC=CCC2C(=O)N1Cc1ccccc1Cl (stereo not given)	-9	2	2	-3	11	x	x
O=C1C(=O)N(Cc2cccc([N+](=O)[O-])c2)c2ccccc21	-16	1	17	-10	52*	17	13
Cn1c(=O)c2c(nc(N3CCNCC3)n2Cc2cccc3ccccc23)n(C)c1=O	x	-7	18	-7	42*	5	23
CC(=O)Nc1ccc(NC(=O)C(C)OC(=O)C2CCCCC2)cc1 (stereo not given)	x	1	-2	-3	13	x	x
COc1ccc(C(=S)N2CCN(c3cccc(Cl)c3)CC2)cc1	5	0	-18	4	-21	x	x
O=C(NNc1ccc(O)cc1)c1ccc(Br)cc1	22	1	24	-10	66*	62*	20
O=C(O)c1ccccc1C(=O)NNc1ccc(Cl)cc1	x	0	-10	-7	39*	9	-10
Cn1c(=O)[nH]c(=O)c2c1nc(Br)n2C/C=N/Nc1ccccc1	1	2	-6	-7	35*	i	-26
O=C(/C=C/c1ccccc1)NNc1ccc(Cl)cc1	-24	-5	14	-6	31*	11	-7
COc1ccccc1CCNC(=O)C(=O)NCC1CCCN1S(=O)(=O)c1ccccc1 (stereo not given)	x	14	-42	-1	5	x	x
CC(=O)c1cccc(N=C2C(=O)Nc3ccccc32)c1	x	-1	21	-9	59*	37*	4
Nc1c(Cl)ncnc1N/N=C/c1ccc2ccccc2n1	-89	-2	6	-6	32*	16	8
CCC(=O)OCCNc1cc(Sc2nccn2C)c2nonc2c1[N+](=O)[O-]	4	-4	15	-8	42*	-47	-10
CCOc1ccc(N=C2C(=O)N(CN3CCOCC3)c3ccccc32)cc1	x	-5	16	-16	67*	49*	-9
Cc1cc(NC(=O)CN2C(=O)NC3(CCCCCC3)C2=O)ccc1Br	x	1	2	0	-1	x	x
CC(=O)OCC1(C)CN(c2ccccc2)N(C(=O)c2ccc(C(C)(C)C)cc2)C1=O (stereo not given)	1	-6	3	-3	23*	-6	-232
COc1cc(C(=O)NNC(=O)c2ccc(F)cc2)ccc1OCC(=O)N1CCOCC1	x	0	7	-4	15	x	x
CCCCCOC(=O)Cn1c(=O)oc2ccccc21	-6	-5	10	2	-10	x	x
SMILES	Hep lipid drop	HTR5A ag	HTR5A inv ctr	OPRM1-OPRD1 ag	MOR-DOR inv ag	MOR-DOR inv conf	HTR5A inv ctr2
CCCCN1CC(=O)N2[C@H]3c4ccccc4OC[C@@H]3[C@H](C(=O)OCC)[C@]2(C)C1=O	x	3	10	-2	13	x	x
Cc1ccc(N=C2C(=O)Nc3ccccc32)cc1	9	-2	8	-10	49*	-71	9
Cc1ccc(C(C)C)cc1OCC(=O)Nc1ccc(-n2cnnn2)cc1	x	2	8	4	-24	x	x
Cn1c(NNC(=O)c2cccc3ccccc23)cc(=O)n(C)c1=O	4	8	-8	-4	23*	-36	4
CCN(CC)S(=O)(=O)c1ccc(NN=c2c(=O)c3ccccc3c2=O)cc1	1	2	-7	-2	11	x	x
C[n+]1c(/C=C/c2ccc(O)cc2)ccc2ccccc21	-8	0	-2	-2	7	x	x
N#CC(C#N)=C1C=CC=CN1/C(=C\c1ccco1)C(=O)c1ccc(Cl)cc1	-5	-6	25	-6	34*	-360	-11
Cc1ccc(Cl)c2c1NC(=O)C2(O)CC(=O)c1ccc(Br)cc1 (stereo not given)	-2	-3	-14	-5	30*	-1	8
CCOC(=O)C1=C(COC(=O)/C=C/c2ccc(OC)cc2)NC(=O)NC1C (stereo not given)	x	2	-6	-4	18	x	x
O=C(c1ccco1)C(O)c1ccco1 (stereo not given)	x	-10	35*	-14	70*	-444	-54
O=c1[nH]c2ccccc2cc1-c1nnn(-c2ccc(F)cc2)n1	-6	0	-2	0	-2	x	x
COC(=O)c1ccc(C)c(-n2c(=O)n(Cc3ccccc3)c(=O)c3[nH]cnc32)c1	x	-7	24	-12	52*	-46	9
CC(=O)c1ccc(OCc2ccc(Oc3c(Cl)cccc3[N+](=O)[O-])cc2)cc1	-37	0	2	-6	27	x	x
Cc1ccc2c(c1)C(=O)C(=O)N2CC(=O)Nc1ccc(N2CCOCC2)cc1	10	-3	8	-6	32*	37*	2
COc1cccc(C(=O)NCCS(=O)(=O)NC2CCCC2)c1	x	-1	-8	-3	17	x	x
Oc1c(C=Nc2ccccc2Cl)[nH]c2ccccc12	1	-2	5	-9	48*	2	7
O=C(CC1(O)C(=O)Nc2ccccc21)c1cccc(Br)c1 (stereo not given)	2	-4	13	-6	33*	15	11

Bioassay records from PubChem.
